# Legend:
# [1] = test system: Plasmodium falciparum; assay: Antimalarial activity against ring stage Plasmodium falciparum 3D7 infected in human erythrocytes after 48 hrs by flow cytometry; format: functional, organism-based; details: 3D7, 48 h
# [2] = Growth inhibition of human Jurkat cells at 25 uM after 72 hrs by MTT assay; format: cell-based; details: read-out: GI
# Method in brief: (§1)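 Cytotoxicity counter-screen on human Jurkat (T cell) and human HeLa (cervical carcinoma) cell lines. Selected compounds were tested at one fixed concentration each.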
# [3] = Growth inhibition of human HeLa cells at 25 uM after 72 hrs by MTT assay; format: cell-based; details: read-out: GI; method in brief: as §1
SMILES,IC50 [1] [µM],"inhibition at 72 h, 25 µM [2] [%]","inhibition at 72 h, 25 µM [3] [%]"
O=C(O)C(F)Cc1cccc2c1B(O)OC2 (stereo not given),0.83,,
O=P(O)(O)CCc1cccc2c1B(O)OC2,> 5,3,26
O=C1NC(=O)C(Cc2cccc3c2B(O)OC3)N1 (stereo not given),> 5,14.1,67.7
O=C(O)C1CCc2ccc3c(c2C1)B(O)OC3 (stereo not given),1.82,,
O=C(O)CCc1c(Cl)ccc2c1B(O)OC2,0.75,,
O=C(O)CCc1cc(Cl)cc2c1B(O)OC2,1.33,,
O=C1C(O)=C([C@H]2CC[C@H](c3ccc(Cl)cc3)CC2)C(=O)c2ccccc21 [ATOVAQUONE],0.001,,

# Second part, led by results:
IC50 [1] [µM],SMILES,"inhibition at 72 h, 25 µM [2] [%]","inhibition at 72 h, 25 µM [3] [%]"
1.45,Cc1ccc(CCC(=O)O)c2c1COB2O,,
> 5,CC(=O)Nc1ccc(CCC(=O)O)c2c1COB2O,,
3.48,COc1cc(CCC(=O)O)c2c(c1)COB2O,,
0.061,O=C(O)CCc1cc(F)cc2c1B(O)OC2,,
